Screening results: PubChem BioAssay, several laboratories
STAT1 act – STAT1 signaling activators, primary screen, cell-based, HTS, luciferase reporter; NIH 3T3 STAT1-luciferase reporter, IFN-gamma, luminescence; 100% = IFN-gamma alone, no compound; actives 2.6% (n = 200,000); activation (% of control), % at 5.5 µM;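 active means activation above the screen-wide mean activation plus 3 SD, cut at about 130% in these data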
PERK inhibitor – block of dimerizer-induced PERK translation repression, primary screen, PERK inhibitor project, CHO PERK-DD cells, SEAP luminescence, HTS; Eukaryotic translation initiation factor 2-alpha kinase 3 (Homo sapiens), Q9NZJ5; CHO PERK-DD fusion, SEAP luminescence translation reporter; inhibition, % at 5.6 µM; actives 0.17% (n = 220,000);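 active means inhibition above the mean inhibition of all tested compounds plus 3 SD, set separately per screening campaign, cut at about 2.9% in these data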;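 further: PERK kinase domain activated by AP20187 dimerizer at 100 nM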
NF-kB neuron act – activators of NF-kB expression in neurons, primary screen, cell-based, HTS. human neuronal cells, NF-kB reporter expression; hits give high values. fold change at 12.5 µM. actives 1.6% (n = 190,000); in the data active means fold change above about 3.3
MDM2 E3 inh – MDM2-luciferase reporter signal enhancers, primary screen, MDM2 E3 ligase inhibitor project, cell-based, luminescence, 1536-well | signal enhancement, % at 5 µM | actives 0.11% (n = 210,000) | AID 1230, 2008 | E3 ubiquitin-protein ligase Mdm2 (Homo sapiens), Q00987 | cell-based MDM2 ubiquitination luciferase reporter, 2 h; 0 = plate control, 100 = twice control, blank-subtracted;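 active means signal enhancement of 30% or more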;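 further: luminescence tracks abundance of the self-degrading MDM2-luciferase fusion protein; higher signal means inhibition of MDM2 E3 ligase activity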
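Assay system: stable mammalian line carrying autodegrading MDM2–luciferase fusion reporter; amount: 2000 cells seeded into each well; buffer or medium: DMEM; benchmarks: plate control and blank wells; signal: luciferase luminescence; timing: 2 h compound exposure at 37 °C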
APP 5'UTR act – activators of APP 5'UTR luciferase reporter, primary screen, SH-SY5Y cells | SH-SY5Y APP 5'UTR luciferase reporter, luminescence; zero percent = DMSO vehicle wells | activation, % at 2 µM | actives 1% (n = 190,000) | AID 1276, 2008;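 active means activation above a set limit, based on mean plus 3 SD of controls, cut at about 140% in these data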
AHR act – AHR activators, primary screen, cell-based, luminescence, luciferase reporter, human | actives 2.5% (n = 320,000) | Aryl hydrocarbon receptor (Homo sapiens), P35869 | activation, % at 5 µM | AID 2796, 2010 | AHR-responsive luciferase reporter cells; in the data active means activation above about 47%
AHR act confirm – AHR activators, confirmation, cell-based, luminescence, luciferase reporter, human; shares compounds with AHR act; human cells, AHR-responsive luciferase reporter; activation, % at 9 µM; actives 87% (n = 2,300); in the data active means activation above about 49%;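 further: HepG2 hepatoma cells carrying a DRE-driven firefly luciferase reporter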
PXR counter – human PXR activators, counter-screen for AHR activator project, cell-based, luciferase luminescence. actives 88% (n = 2,300). AID 434939, 2010. activation, % at 11.6 µM. cell-based PXR reporter. shares compounds with AHR act; in the data active means activation above about 11%;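 further: human hepatoma DPX-2 cells expressing full-length human PXR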
Numbers stand for hits; 0 = inactive; - = no result given. Compounds with a hit are over-represented: about 4.5% of the library has one in this group of screens.

SMILES	STAT1 act	PERK inhibitor	NF-kB neuron act	MDM2 E3 inh	APP 5'UTR act	AHR act	AHR act confirm	PXR counter
Cc1ccc2c(c1)Oc1ccc([N+](=O)[O-])cc1C(=O)N2	0	0	0	0	0	88.0	81.7	67.6
O=C(O)c1ccc(-c2ccccc2Cl)o1	0	0	0	0	0	0	-	-
Cc1cc(C)cc(C(=O)NCC(=O)OCC(=O)NCc2ccco2)c1	0	0	0	0	0	0	-	-
CCN(CC)CCNC(=O)c1ccc(NC(=O)c2ccc(F)cc2)cc1	0	0	0	0	0	0	-	-
Cc1ccc(NC(=O)c2ccc3ccccc3n2)nc1	146.6	0	6.16	0	154.8	85.5	105.8	18.0
Cc1cccc(-n2ncc3c(NCCCn4ccnc4)ncnc32)c1	0	0	0	0	0	83	57	45
Cc1cccc(NC(=O)c2cc(=O)c3ccccc3o2)c1	-	-	-	-	-	0	-	-
Cc1cccc(NC(=O)c2cc3ccccc3oc2=O)c1	-	-	-	-	-	0	-	-
Cc1ccc(-n2nc(C)c(NC(=O)CCl)c2C)cc1	0	0	0	0	0	0	-	-
O=C(Nc1ccc2nc(-c3cccnc3)[nH]c2c1)c1ccccc1F	0	0	0	0	0	0	-	-
Nc1c(Cl)cc(-c2csc(NC(CO)c3nc4ccccc4n3CCOCCO)n2)cc1Cl (stereo unspecified)	-	-	-	-	-	80.0	90.2	104.4
O=C(NNC(=O)c1sccc1-n1cccc1)c1ccc(Cl)cc1	0	0	0	0	0	90	100	28
CCOC(=O)/C(C#N)=C/c1cn(CCOc2ccc(OC)cc2)c2ccccc12	0	0	0	-	0	0	-	-
Clc1cccc(Nc2ncnc3ccc(Br)cc23)c1	0	0	0	0	0	0	-	-
CCOC(=O)c1c(NCc2ccc3c(c2)OCO3)c2ccccc2[nH]c1=O	0	0	0	0	0	109	74	156
Cc1cc(C)c2c(CC(=O)NNC(=O)c3ccccc3)coc2c1	-	-	-	-	-	0	-	-
COC(=O)c1ccccc1NC(=O)c1ccc(COc2cccc3ccccc23)o1	0	0	0	0	-	0	-	-
Cc1ccc(N/C=C/C(=O)c2ccco2)c(O)c1	-	0	-	0	-	0	-	-
c1csc(-c2nc3c4ccccc4c4ccccc4c3[nH]2)c1	0	0	0	0	0	112.2	95.8	25.1
Fc1ccc2cnc(-c3cccnc3)cc2c1	-	-	-	-	-	88.9	87.2	25.5
CC(C)C(NC(=O)c1ccco1)C(=O)NC1CCCCCC1 (stereo unspecified)	-	-	-	-	-	0	-	-
O=C(/C=C/Nc1ccc(F)c(Cl)c1)c1ccccc1	-	-	-	-	-	0	-	-
COc1cccc(-c2nc(C(N)=O)c3[nH]c(=O)n(-c4ccccc4)c3n2)c1OC	0	0	0	0	0	88	61	10
Cc1cc(-c2onc(C)c2C(=O)Nc2ccc(C(F)(F)F)cc2)no1	-	0	-	0	-	84.3	94.8	39.0
Cc1oc(-c2ccc3ccccc3c2)nc1CN(C)C(C)c1ccncn1 (stereo unspecified)	0	0	0	0	0	115	98	43
SMILES	STAT1 act	PERK inhibitor	NF-kB neuron act	MDM2 E3 inh	APP 5'UTR act	AHR act	AHR act confirm	PXR counter
O=C(Nc1cccc(F)c1)c1ccc(Br)o1	0	0	0	-	0	120.3	67.2	20.0
COc1cccc(OC)c1C(=O)NC(=S)Nc1ccc2c(c1)Cc1ccccc1-2	0	0	0	0	0	0	-	-
N#C/C(C(=O)c1ccccc1)=C1/CCCN1	0	0	0	0	0	0	-	-
Cc1ccccc1NC(=O)c1cc2ccccc2o1	-	-	-	-	-	103	122	14
Cc1cccc(NC(=S)N/N=C/c2c[nH]c3ccccc23)c1	132	0	0	0	0	135	87	19
O=[N+]([O-])c1ccc2nc(-c3ccccc3[N+](=O)[O-])[nH]c2c1	0	0	0	0	0	0	-	-
CNc1ccccc1-c1nc2ccccc2n(C)c1=O	0	0	0	0	0	113	107	41
CSc1nnc(-c2ccc(Cl)cc2Cl)o1	0	0	0	0	0	0	-	-
C/C(=N\NC(=O)c1ccc(C(=O)N/N=C(\C)c2ccco2)o1)c1ccco1	-	-	-	-	-	108.2	0	0
Cc1ccc(NC(=S)Nc2cccc3ccccc23)cc1F	-	-	-	-	-	83.9	75.2	111.8
C/C(=N\NC(=S)NC(C)C)c1ccc2c(c1)OCCO2	0	0	0	0	0	0	-	-
CCO[C@H]1OC(C(N)=O)=C[C@@H](C(C)(C)C)[C@@H]1CCCO	-	-	-	-	-	0	-	-
O=C1/C(=C/c2ccccn2)COc2ccccc21	0	0	0	0	0	0	-	-
Cc1c(NC(=O)c2ccco2)cccc1-c1nc2cccnc2s1	0	0	0	0	0	109.0	89.6	14.3
COc1cccc(NC(=O)COC(=O)c2ccc(S(=O)(=O)NCc3ccco3)cc2)c1	0	0	0	-	0	0	-	-
CCc1nnc(NC(=O)c2oc3cc(C)c(C)cc3c2C)s1	0	0	0	0	0	0	-	-
CCOc1cc(/C=N/N=C(N)N)ccc1OCc1ccc(Cl)cc1	0	0	0	0	0	0	-	-
CCOc1ccccc1N1CCN(C(=O)CCNS(=O)(=O)c2ccccc2F)CC1	-	-	-	-	-	0	-	-
c1coc(-c2nn3c(-c4ccco4)nnc3s2)c1	0	0	0	0	0	0	-	-
C/C(=N\NC(=O)c1c[nH]c2ccccc12)c1ccco1	0	0	0	0	0	92.0	159.5	24.4
O=C(Nc1ccccc1C(=O)Nc1ccccc1)c1cccs1	-	-	-	-	-	92	89	30
O=C(CSc1ccc(-c2cccc([N+](=O)[O-])c2)nn1)NC1CCCC1	0	0	0	0	0	0	-	-
O=C(Nc1cccc(F)c1)c1c(F)c(F)c(F)c(F)c1F	0	0	0	0	-	95.0	71.6	30.5
O=C(Nc1ccccc1C(=O)O)c1ccc2ccccc2n1	0	0	0	0	0	93.3	130.3	32.1
CC(=O)c1ccc(NC(=O)c2cc(Cl)nc3ccccc23)cc1	0	0	0	0	0	96.1	81.9	-
CS(=O)(=O)c1ccc2nc(NC(=O)C3COc4ccccc4O3)sc2c1 (stereo unspecified)	0	0	0	0	0	0	-	-
Cc1cc(NCCN2CCOCC2)n2nc(C)c(-c3ccc(Cl)cc3)c2n1	0	0	0	0	0	0	-	-
CCCCNC(=O)CC1Nc2ccccc2NC1=O (stereo unspecified)	0	0	0	0	0	86	52	58
O=c1c2ccccc2oc2nc(-c3ccco3)n(-c3ccccc3)c(=O)c12	0	0	0	0	0	94.6	147.6	32.7
Cc1nc(-c2ccc(C(F)(F)F)cc2)sc1C(=O)NN	-	0	-	0	-	86.0	0	14.4
